Test results taken from ChEMBL document CHEMBL3526056, “Characterization of in vitro glucuronidation clearance of a range of drugs in human kidney microsomes: comparison with liver and intestinal glucuronidation and impact of albumin” (Drug Metab Dispos, 2012).

Assays:
[1] = molecular target: T1, UDP-glucuronosyltransferase 1A3 (Homo sapiens, UniProt P35503); assay: Drug metabolism in human kidney microsomes assessed as UGT1A3-mediated unbound intrinsic glucuronidation clearance at 1 uM after 30 to 60 mins by LC-MS/MS analysis in presence of 1% bovine serum albumin; format: ADME
T1 sequence (P35503 whole entry): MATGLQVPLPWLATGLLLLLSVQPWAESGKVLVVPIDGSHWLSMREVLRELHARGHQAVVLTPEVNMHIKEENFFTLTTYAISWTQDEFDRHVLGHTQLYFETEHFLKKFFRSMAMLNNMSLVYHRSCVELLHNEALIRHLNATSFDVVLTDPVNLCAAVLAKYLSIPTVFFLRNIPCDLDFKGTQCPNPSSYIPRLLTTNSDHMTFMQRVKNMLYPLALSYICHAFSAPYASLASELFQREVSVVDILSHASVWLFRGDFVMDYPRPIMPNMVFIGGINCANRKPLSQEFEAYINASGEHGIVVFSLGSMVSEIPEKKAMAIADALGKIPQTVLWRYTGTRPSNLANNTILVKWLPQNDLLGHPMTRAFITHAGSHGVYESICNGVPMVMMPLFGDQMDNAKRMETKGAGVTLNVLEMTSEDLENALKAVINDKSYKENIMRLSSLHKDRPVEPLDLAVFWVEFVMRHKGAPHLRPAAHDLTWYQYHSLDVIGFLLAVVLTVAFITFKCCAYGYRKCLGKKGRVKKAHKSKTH

[2] = molecular target: T1, UDP-glucuronosyltransferase 1A3; assay: Ratio of UGT1A3-mediated unbound intrinsic glucuronidation clearance in human kidney microsomes to UGT1A3-mediated unbound intrinsic glucuronidation clearance in human liver microsomes at 1 uM in presence of 1% bovine serum albumin; format: ADME
How it was run: (§1)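 Ratios of mean unbound CLint,UGT, each scaled per g tissue, between pooled liver, kidney and intestinal microsomes. Values come from 1 μM substrate-depletion assays in pH 7.1 phosphate at 37°C, run with or without BSA (1% for acids, 2% for bases/neutral drugs). Corrected for nonspecific binding. Kidney and liver n = 3; intestine n = 1; each in duplicate.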

[3] = molecular target: T1, UDP-glucuronosyltransferase 1A3; assay: Ratio of UGT1A3-mediated unbound intrinsic glucuronidation clearance in human intestinal microsomes to UGT1A3-mediated unbound intrinsic glucuronidation clearance in human liver microsomes at 1 uM in presence of 1% bovine serum albumin; format: ADME; how it was run: as §1
[4] = molecular target: T1, UDP-glucuronosyltransferase 1A3; assay: Ratio of UGT1A3-mediated unbound intrinsic glucuronidation clearance in human kidney microsomes to UGT1A3-mediated unbound intrinsic glucuronidation clearance in human intestinal microsomes at 1 uM in presence of 1% bovine serum albumin; format: ADME; how it was run: as §1
[5] = Clearance in iv dosed human; format: ADME, organism-based; details: in vivo
[6] = Fraction unbound in human plasma
Liver microsome [7] = assay: Fraction metabolized glucuronidation in human liver microsomes in presence of UDP-glucuronosyltransferase; format: ADME
Liver microsome [8] = assay: Fraction metabolized glucuronidation in human liver microsomes in presence of UDP-glucuronosyltransferase and bovine serum albumin; format: ADME
[9] = Glucuronidation clearance in human liver microsomes; format: ADME
[10] = Glucuronidation clearance in human liver microsomes in presence of bovine serum albumin; format: ADME
[11] = Fraction unbound in human liver microsomes at 1 uM after 30 to 60 mins by LC-MS/MS analysis; format: ADME
[12] = Fraction unbound in human kidney microsomes at 1 uM after 30 to 60 mins by LC-MS/MS analysis; format: ADME
[13] = Fraction unbound in human intestinal microsomes at 1 uM after 30 to 60 mins by LC-MS/MS analysis; format: ADME, Intestine, Microsome
Liver microsome [14] = assay: Fraction unbound in human liver microsomes at 1 uM after 30 to 60 mins by LC-MS/MS analysis in presence of 1% bovine serum albumin; format: ADME; details: microsomes, 1 µM
Liver microsome [15] = assay: Unbound intrinsic glucuronidation clearance in human liver microsomes at 1 uM after 30 to 60 mins by LC-MS/MS analysis in presence of UDP-glucuronosyltransferase; format: ADME
How it was run: (§2)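 Alamethicin-activated pooled microsomes (HLM 150 donors; HKM 8; HIM 18). Drug at 1 μM final, preincubated 5 min at 37°C in 0.1 M phosphate pH 7.1 with 3.45 mM MgCl2, 1.15 mM EDTA, 115 μM saccharic acid lactone. Started with […] cofactor (5 mM final), 30–60 min. Cofactor-free controls. Parent depletion by LC-MS/MS, single-exponential k. Corrected by HLM-dialysis fu,inc. Duplicates; n=3 (HIM n=1).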

Liver microsome [16] = assay: Unbound intrinsic glucuronidation clearance in human liver microsomes at 1 uM after 30 to 60 mins by LC-MS/MS analysis in presence of UDP-glucuronosyltransferase and 1% bovine serum albumin; format: ADME
[17] = Unbound intrinsic glucuronidation clearance in human kidney microsomes at 1 uM after 30 to 60 mins by LC-MS/MS analysis in presence of UDP-glucuronosyltransferase; format: ADME, microsome; how it was run: as §2
[18] = molecular target: T1, UDP-glucuronosyltransferase 1A3; assay: Drug metabolism in human intestinal microsomes assessed as UGT1A3-mediated unbound intrinsic glucuronidation clearance at 1 uM after 30 to 60 mins by LC-MS/MS analysis in presence of 1% bovine serum albumin; format: ADME, Intestine
[19] = molecular target: T1, UDP-glucuronosyltransferase 1A3; assay: Drug metabolism in human kidney microsomes assessed as UGT1A3-mediated unbound intrinsic glucuronidation clearance at 1 uM after 30 to 60 mins by LC-MS/MS analysis; format: ADME
How it was run: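 Pooled human kidney microsomes (8 donors), alamethicin-activated. […] Started with cofactor (5 mM in incubation) and run 30–60 min. Parent depletion measured by LC-MS/MS; single-exponential k; corrected by equilibrium-dialysis fu,inc. Duplicates, three occasions.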

[20] = molecular target: T1, UDP-glucuronosyltransferase 1A3; assay: Drug metabolism in human intestinal microsomes assessed as UGT1A3-mediated unbound intrinsic glucuronidation clearance at 1 uM after 30 to 60 mins by LC-MS/MS analysis; format: ADME, Intestine
[21] = Unbound intrinsic glucuronidation clearance in human kidney microsomes at 1 uM after 30 to 60 mins by LC-MS/MS analysis in presence of UDP-glucuronosyltransferase and 1% bovine serum albumin; format: ADME, microsome
[22] = Unbound intrinsic glucuronidation clearance in human intestinal microsomes at 1 uM after 30 to 60 mins by LC-MS/MS analysis in presence of UDP-glucuronosyltransferase; format: ADME, Intestine, Microsome; how it was run: as §2
[23] = Unbound intrinsic glucuronidation clearance in human intestinal microsomes at 1 uM after 30 to 60 mins by LC-MS/MS analysis in presence of UDP-glucuronosyltransferase and 1% bovine serum albumin; format: ADME, Intestine, Microsome
Liver microsome [24] = assay: Ratio of unbound intrinsic glucuronidation clearance in human liver microsomes in presence of 1% bovine serum albumin to unbound intrinsic glucuronidation clearance in human liver microsomes in absence of bovine serum albumin; format: ADME
How it was run: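 Ratio of mean unbound CLint,UGT in pooled human liver microsomes with 1% BSA to that without BSA. Both come from 1 μM depletion assays at 37°C in pH 7.1 phosphate buffer, with parent drug measured by LC-MS/MS. BSA runs were quenched in double-volume ice-cold acetonitrile. Each condition was corrected by its own equilibrium-dialysis fu,inc. n = 3, duplicates.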

[25] = Ratio of unbound intrinsic glucuronidation clearance in human kidney microsomes in presence of 1% bovine serum albumin to unbound intrinsic glucuronidation clearance in human kidney microsomes in absence of bovine serum albumin; format: ADME, microsome
How it was run: (§3)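 Unbound intrinsic glucuronidation clearance measured by parent-drug depletion in intestinal or kidney microsomes, once with 1% BSA and once without, under otherwise matched conditions (1 μM drug, pH 7.1 phosphate, 5 mM cofactor, 37°C). Each value was corrected for fu,inc. The ratio is the mean clearance with BSA over the mean without.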

[26] = Ratio of unbound intrinsic glucuronidation clearance in human intestinal microsomes in presence of 1% bovine serum albumin to unbound intrinsic glucuronidation clearance in human intestinal microsomes in absence of bovine serum albumin; format: ADME, Intestine, Microsome; how it was run: as §3
[27] = molecular target: T1, UDP-glucuronosyltransferase 1A3; assay: Drug metabolism in human liver microsomes assessed as UGT1A3-mediated unbound intrinsic glucuronidation clearance at 1 uM after 30 to 60 mins by LC-MS/MS analysis; format: ADME
[28] = molecular target: T1, UDP-glucuronosyltransferase 1A3; assay: Ratio of UGT1A3-mediated unbound intrinsic glucuronidation clearance in human kidney microsomes to UGT1A3-mediated unbound intrinsic glucuronidation clearance in human liver microsomes at 1 uM; format: ADME; how it was run: as §1
[29] = molecular target: T1, UDP-glucuronosyltransferase 1A3; assay: Ratio of UGT1A3-mediated unbound intrinsic glucuronidation clearance in human intestinal microsomes to UGT1A3-mediated unbound intrinsic glucuronidation clearance in human liver microsomes at 1 uM; format: ADME; how it was run: as §1
[30] = molecular target: T1, UDP-glucuronosyltransferase 1A3; assay: Ratio of UGT1A3-mediated unbound intrinsic glucuronidation clearance in human kidney microsomes to UGT1A3-mediated unbound intrinsic glucuronidation clearance in human intestinal microsomes at 1 uM; format: ADME; how it was run: as §1
[31] = molecular target: T1, UDP-glucuronosyltransferase 1A3; assay: Drug metabolism in human liver microsomes assessed as UGT1A3-mediated unbound intrinsic glucuronidation clearance at 1 uM after 30 to 60 mins by LC-MS/MS analysis in presence of 1% bovine serum albumin; format: ADME

CCCc1nc2c(C)cc(-c3nc4ccccc4n3C)cc2n1Cc1ccc(-c2ccccc2C(=O)O)cc1
CL free [1]: 0.439 mL/min/g | Ratio [2]: 0.028 | Ratio [3]: 0.119 | Ratio [4]: 0.233 | clearance [5]: 12.3 mL/min/kg | fraction unbound [6]: 0.005 | Drug metabolism (Liver microsome [7]): 1 | Drug metabolism (Liver microsome [8]): 1 | CLhep predicted [9]: 9.93 mL/min/kg | CLhep predicted [10]: 9.93 mL/min/kg | fraction unbound at 1 µM [11]: 0.65 | fraction unbound at 1 µM [12]: 0.48 | fraction unbound at 1 µM [13]: 0.48 | Fu (Liver microsome [14]): 0.07 | CL free (Liver microsome [15]): 76.9 µL/min/mg | CL free (Liver microsome [16]): 395 µL/min/mg | CL free [17]: 9.72 µL/min/mg | CL free [18]: 1.88 mL/min/g | CL free [19]: 0.124 mL/min/g | CL free [20]: 0.438 mL/min/g | CL free [21]: 34.3 µL/min/mg | CL free [22]: 21.3 µL/min/mg | CL free [23]: 91.4 µL/min/mg | Ratio (Liver microsome [24]): 1.6 | Ratio [25]: 1.6 | Ratio [26]: 1.6 | CL free [27]: 3.08 mL/min/g | Ratio [28]: 0.04 | Ratio [29]: 0.142 | Ratio [30]: 0.284 | CL free [31]: 15.8 mL/min/g
